Assay results collected from several papers.
Protocols differ between the studies behind these lines.
RAF1 Y340D/Y341D: RAF proto-oncogene serine/threonine-protein kinase (RAF1, Homo sapiens, UniProt P04049, Y340D/Y341D)
RAF1: RAF proto-oncogene serine/threonine-protein kinase (RAF1, Homo sapiens, UniProt P04049)

SMILES | target | assay | setting | endpoint | value
Cn1cc(-c2cc(F)cc(N3CCn4c(cc5c4CCCC5)C3=O)c2CO)cc(Nc2ccc(N3CCN(C4COC4)CC3)cn2)c1=O | RAF1 Y340D/Y341D | enzyme activity, inhibitor | 0.1 µM | inhibition | 5%
C#Cc1n[nH]c2c(-c3cn([C@@H](C)c4ccccc4)c(=O)[nH]c3=O)cc(F)cc12 | RAF1 Y340D/Y341D | enzyme activity, inhibitor | 0.1 µM | inhibition | 4.4%
Cn1cncc1[C@](O)(COc1ccc(C#N)cc1-c1ccc(OC(F)(F)F)cc1)c1ccc(C#N)cc1 | RAF1 | cell-free assay, competition with immobilised ligand | 1 µM | remaining binding | 100%
Nc1ncc(-c2nc(N3CCOCC3)nc(N3CCOCC3)n2)c(C(F)F)n1 | RAF1 | binding, competition with immobilised ligand | 10 µM | remaining binding | 98%
O=c1[nH]c2ccccc2n1C1CCN(Cc2ccc(-c3[nH]c4cc5ncnc5cc4nc3-c3ccccc3)cc2)CC1 | RAF1 | cell-free assay | 0.5 µM | remaining signal | 94.7%
Cn1cc(-c2cccc(N3CCc4c(sc5c4CC(C)(C)C5)C3=O)c2CO)cc(Nc2ccncn2)c1=O | RAF1 Y340D/Y341D | enzyme activity, inhibitor | 1 µM | inhibition | 10%
CC(C)(C)c1cc(C=C(C#N)C#N)cc(Br)c1O | RAF1 | enzyme activity, inhibitor | 0.5 µM | remaining activity | 104%
Cc1nn(C)cc1-c1nc2c(N3CCN(Cc4ccc(Cl)cc4)CC3)c(Cl)cnc2[nH]1 | RAF1 | binding, competition with immobilised ligand | 1 µM | remaining binding | 69%
C#Cc1n[nH]c2c(-c3cn(C(C)c4ccccn4)c(=O)[nH]c3=O)cc(F)cc12 (stereo not shown) | RAF1 Y340D/Y341D | enzyme activity, inhibitor | 1 µM | inhibition | 15.5%
COc1ncccc1-c1cnn2ccc(N3CCN(C(=O)OC(C)C)CC3)nc12 | RAF1 | binding, competition with immobilised ligand | 1 µM | remaining binding | 60%
